Published values collected from several papers.
Lines come from different studies, so protocols differ.
Matrix: plasma

Cc1cc(S(=O)(=O)N[C@]2(C)C[C@@H](N3CCN(CC4CCN(c5ccc6c(c5F)n(C)c(=O)n6C5CCC(=O)NC5=O)CC4)CC3)C2)ccc1Nc1ncc(C(F)(F)F)c(N2CCC[C@](C)(O)C2)n1 (some centres unmarked) gave a half-life of 2.1 h (rat; intravenous; 2 mg/kg).
COc1nc(-c2cccc(-c3ccccc3)c2C)ccc1CNCCNC(=O)CCCCCCCCCCC(=O)N1CCN(CCNC(=O)c2cc3c(=O)n4cccc(C)c4nc3n(CCc3cccs3)c2=N)CC1 gave a half-life of 6.8 h (male Sprague-Dawley rat; oral; 40 mg/kg).
For C[C@H]1Oc2cc(cnc2N)-c2c(nn(C)c2C#N)CN(C)C(=O)c2ccc(F)cc21, the half-life was 5 h (male Sprague-Dawley rat; oral; 5 mg/kg; single dose).
The half-life of C[C@]1(O)CCCN(c2nc(Nc3ccc(S(=O)(=O)N[C@H]4CC[C@H](CN5CCN(c6ccc(C7CCC(=O)NC7=O)c(F)c6)CC5)CC4)cc3F)ncc2C(F)(F)F)C1 (some centres unmarked) is reported as 6 h (rat; intravenous; 2 mg/kg).
With COc1ccc(N(Cc2csc(-c3ccccc3)n2)C(=O)CCCCCC(=O)NO)cc1 the half-life was 0.63 h (female Sprague-Dawley rat; intravenous; 5 mg/kg).
Cc1nc(Nc2ncc(C(=O)Nc3c(C)cccc3Cl)s2)cc(N2CC[C@H](N)C2)n1 has a half-life of 3.8 h (male Sprague-Dawley rat; intravenous; 1 mg/kg).
With CCCCC(=O)Nc1ccc(-c2ccc3ncn(CCC)c(=O)c3c2)cn1 the half-life was 0.582 h (male rat; intravenous; 2.5 mg/kg).
For CCCCCCCCCC(=O)N[C@@H](Cc1c[nH]c2ccccc12)C(=O)N[C@H](CC(N)=O)C(=O)N[C@@H](CC(=O)O)C(=O)N[C@@H]1C(=O)NCC(=O)N[C@@H](CCCN)C(=O)N[C@@H](CC(=O)O)C(=O)N[C@H](C)C(=O)N[C@@H](CC(=O)O)C(=O)NCC(=O)N[C@H](CO)C(=O)N[C@@H]([C@H](C)CC(=O)O)C(=O)N[C@@H](CC(=O)c2ccccc2N)C(=O)O[C@@H]1C, the half-life was 2.6 h (male Wistar rat; subcutaneous; 125 mg/kg; single dose).
With CC[C@@H]([C@H](C)O)n1ncn(-c2ccc(N3CCN(c4ccc(OC[C@@H]5CO[C@@](Cn6cncn6)(c6ccc(F)cc6F)C5)cc4)CC3)cc2)c1=O the half-life was 15.7 h (Sprague-Dawley rat; oral; 40 mg/kg).
For CCOCC(=O)N1CCC[C@H](C(=O)NCc2nc(-c3ccc(C)nc3)cs2)C1, the half-life was 1.9 h (male Sprague-Dawley rat; oral; 3 mg/kg).
C[C@]1(O)CCCN(c2nc(Nc3ccc(S(=O)(=O)N[C@H]4CC[C@H](CN5CCN(c6ccc(C7CCC(=O)NC7=O)cc6F)CC5)CC4)cc3F)ncc2C(F)(F)F)C1 (some centres unmarked) has a half-life of 3.7 h (rat; intravenous; 2 mg/kg).
With COCC(=O)N1CCC[C@H](C(=O)NCc2nc(-c3ccccc3)cs2)C1 the half-life was 3.9 h (male Sprague-Dawley rat; oral; 3 mg/kg).
With CONC(=O)c1cccc2c1cc(C)n2-c1nc2c(c(NCc3ccccc3)n1)CCCN2 the half-life was 3.13 h (male Sprague-Dawley rat; intravenous; 1 mg/kg; single dose).
The half-life of CNS(=O)(=O)c1ccc(Nc2ncc3cc(Cl)c(=O)n(C4CCCC4)c3n2)c(C)c1 is reported as 1.2 h (rat; intravenous; 2 mg/kg).
